# Measured values from PubChem BioAssay.
# The source made the active and inactive calls.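 How the source made its calls, unless noted: active means viability loss from added drug above about 55%, and viability with drug at most 40%, in both replicates (limit read from the data, passing the limit was not always enough); inconclusive means both conditions met in only one replicate; inactive means neither replicate meets both conditions.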
# Key:
# [1] = Her2 expression decrease, cell viability multiplex – SKBR3 breast tumor cells, AlphaScreen, ATP viability, primary screen (AID 461;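 active means Her2 level under about 52% in both replicate screens, with viability over 70% of control, limit read from the data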;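 on Her2 level: lower value means less Her2 protein in the cells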;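 on viability: percent of carrier control wells set as 100% viability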); conditions: SKBR3 Her2 protein level, 18-24 h, measured here: SKBR3 viability, ATP luminescence, at 10 µM
# [2] = biological target: Receptor tyrosine-protein kinase erbB-2 (Homo sapiens) (UniProt P04626); assay: as above; conditions: 18-24 h, at 10 µM, stronger effect = lower value
# [3] = reduced viability of SK-BR-3 breast cancer cells – cell-based, 24 h, human, pilot screen (AID 572;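 active means viability at or below 10% of carrier control in both of two separate runs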;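 further: compound exposure lasted between 18 and 24 h rather than exactly 24 h; 100% = carrier-treated control wells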); conditions: SK-BR-3 viability, CellTiter-Glo luminescence, at 10 µM, stronger effect = lower value
# [4] = HUVEC growth inhibition – cell-based, human, primary screen (AID 575;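 active means viability at or below 30% in both replicate assays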;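 further: 100% = median of untreated cell wells with 0.1% DMSO on each plate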); conditions: HUVEC proliferation, CellTiter-Glo luminescence, 72 h; at 10 µM; stronger effect = lower value
# Summary of the method: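 Test system: HUVEC primary cells. Quantity: 1250 endothelial cells in each well. Dosing: single-point 10 µM, DMSO 0.1% final. Incubation: 72 h treatment at 37 °C. Measured by: CTG luminescence. Control set: DMSO cell controls and MePR drug controls. Plate: collagen-coated 384-well format.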
# [5] = H69AR cell proliferation blockers – human, duplicate replicates, primary screen (AID 580;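 active means viability at or under a set limit in both replicates, limit being median viability minus 3 SD, cut at about 48% in these data, passing the limit was not always enough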;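 further: 100% = mean luminescence of untreated wells and 0% = no signal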); conditions: H69AR lung tumor cells viability, ATP luminescence, 72 h; at 10 µM; stronger effect = lower value
# [6] = MRP1 drug-resistance reversers in H69AR cells – cell-based, doxorubicin co-treatment, pilot screen (AID 601); conditions: CellTiter-Glo, 72 h, at 10 µM; for differential viability (reversal): stronger effect = higher value
# [7] = yeast transport mutant growth inhibition pilot in 384-well plates, post-Golgi transport modulator project (AID 636; in the data active means inhibition above about 31%); conditions: absorbance 615 nm, about 18 h, stronger effect = higher value
# [8] = growth suppression of yeast trafficking mutant, preliminary HTS, modulators of trafficking downstream of Golgi apparatus project, 1536-format plate, OD 615 nm (AID 637; in the data active means inhibition above about 30%); conditions: yeast transport mutant growth, absorbance 615 nm, 18 h; stronger effect = higher value
# [9] = H69AR cells + 2 uM doxorubicin, measured here: viability with 2 uM doxorubicin, stronger effect = lower value
# [10] = H69AR cells, compound alone cytotoxicity
# Sequence of Receptor tyrosine-protein kinase erbB-2 (Homo sapiens) (P04626 whole entry, looked up): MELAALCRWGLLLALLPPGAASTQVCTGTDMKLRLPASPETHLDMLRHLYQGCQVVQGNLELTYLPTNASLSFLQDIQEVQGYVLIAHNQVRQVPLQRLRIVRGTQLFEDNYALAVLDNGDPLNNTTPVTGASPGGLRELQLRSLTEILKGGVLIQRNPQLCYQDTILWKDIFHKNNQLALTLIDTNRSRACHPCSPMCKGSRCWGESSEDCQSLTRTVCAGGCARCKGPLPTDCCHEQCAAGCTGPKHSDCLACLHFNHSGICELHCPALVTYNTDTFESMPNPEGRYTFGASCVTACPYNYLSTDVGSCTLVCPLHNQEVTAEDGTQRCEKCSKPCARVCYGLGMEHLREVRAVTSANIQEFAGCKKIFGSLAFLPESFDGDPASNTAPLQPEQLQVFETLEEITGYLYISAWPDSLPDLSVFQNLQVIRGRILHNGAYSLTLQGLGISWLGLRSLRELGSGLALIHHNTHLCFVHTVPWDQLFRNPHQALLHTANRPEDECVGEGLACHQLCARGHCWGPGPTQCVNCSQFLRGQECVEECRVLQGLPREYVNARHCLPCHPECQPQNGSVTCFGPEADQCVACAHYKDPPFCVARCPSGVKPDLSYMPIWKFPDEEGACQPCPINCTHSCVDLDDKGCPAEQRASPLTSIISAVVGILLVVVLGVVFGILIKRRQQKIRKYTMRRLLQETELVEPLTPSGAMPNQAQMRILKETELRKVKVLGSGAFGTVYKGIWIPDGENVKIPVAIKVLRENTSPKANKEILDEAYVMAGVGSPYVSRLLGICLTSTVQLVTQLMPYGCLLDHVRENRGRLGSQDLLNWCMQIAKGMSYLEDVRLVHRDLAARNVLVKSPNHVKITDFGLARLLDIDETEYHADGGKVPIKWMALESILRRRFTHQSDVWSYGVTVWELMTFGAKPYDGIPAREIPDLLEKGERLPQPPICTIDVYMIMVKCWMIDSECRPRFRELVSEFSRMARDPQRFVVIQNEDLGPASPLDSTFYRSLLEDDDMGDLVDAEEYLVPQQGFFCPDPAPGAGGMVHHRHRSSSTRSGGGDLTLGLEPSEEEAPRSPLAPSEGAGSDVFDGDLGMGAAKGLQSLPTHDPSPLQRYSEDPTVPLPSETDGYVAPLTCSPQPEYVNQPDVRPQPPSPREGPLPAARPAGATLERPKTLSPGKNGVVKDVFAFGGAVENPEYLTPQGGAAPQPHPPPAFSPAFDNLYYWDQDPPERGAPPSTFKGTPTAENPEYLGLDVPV
SMILES,viability [1] [%],Her2 level [2],viability [3],viability [4],viability [5],differential viability (reversal) ([6]; H69AR cells + 2 uM doxorubicin),"viability [6, 9] [%]","viability [6, 10] [%]",inhibition [7],inhibition [8]
CCOc1ccc2cc(C#N)c(SCC(=O)N3CCOCC3)nc2c1,109,81.5% (inactive),109% (inactive),87.1% (inactive),74.6% (inactive),31.8% (inactive),42.8,74.6,-6.8% (inactive),1.94% (inactive)
O=C(O)CC1NC(=O)N(c2ccccc2)C1=O (stereo not given),108,85% (inactive),108% (inactive),109% (inactive),99.3% (inactive),7.85% (inactive),91.5,99.3,-5.33% (inactive),0% (inactive)
COC(=O)c1[nH]c2ccc(F)cc2c1NS(=O)(=O)c1ccc(OC)cc1OC,79,75% (inactive),79% (inactive),88.5% (inactive),84.4% (inactive),-15.5% (inactive),99.9,84.4,-6.76% (inactive),4.92% (inactive)
O=S(=O)(c1ccccc1)c1nc(-c2cccs2)oc1NCC1CCCO1 (stereo not given),84.5,97% (inactive),84.5% (inactive),87.9% (inactive),99.7% (inactive),-2.42% (inactive),102,99.7,2.67% (inactive),10.7% (inactive)
CSc1nc(N2CCOCC2)c2ccccc2n1,110,100% (inactive),110% (inactive),93.7% (inactive),94.6% (inactive),7.67% (inactive),87,94.6,-2.27% (inactive),-7.87% (inactive)
COc1ccc(N2CCN(Cc3nc4c(c(=O)[nH]c(=O)n4C)n3CC(C)=O)CC2)cc1,98.5,102% (inactive),98.5% (inactive),101% (inactive),95.4% (inactive),10.4% (inactive),84.9,95.4,0% (inactive),0.17% (inactive)
O=C(CSc1nnnn1Cc1ccccc1)Nc1ccc2c(c1)OCO2,114,108% (inactive),114% (inactive),90.3% (inactive),108% (inactive),18.2% (inactive),89.5,108,-5.54% (inactive),-3.17% (inactive)
Cc1ccc(S(=O)(=O)Nc2cc(C(=O)O)ccc2N2CCCCC2)cc1,112,112% (inactive),112% (inactive),101% (inactive),85.6% (inactive),-1.99% (inactive),87.6,85.6,-5.97% (inactive),6.07% (inactive)
CCn1ncc(C2=NOC(C(=O)NCc3ccccc3)C2)c1C (stereo not given),91,82.5% (inactive),91% (inactive),43.2% (inactive),27.5% (active),-33% (inactive),60.4,27.5,-6.18% (inactive),-1.9% (inactive)
O=S(NCc1ccco1)C12CC3CC(CC(C3)C1)C2 (stereo not given),104,116% (inactive),104% (inactive),93.5% (inactive),88% (inactive),3.96% (inactive),84,88,-1.08% (inactive),-5.4% (inactive)
Cc1ccccc1-n1nnnc1SCC(=O)Nc1ccc(S(=O)(=O)N2CCCC2)cc1,70.5,100% (inactive),70.5% (inactive),94.6% (inactive),85% (inactive),-2.96% (inactive),88,85,0.53% (inactive),2.1% (inactive)
CC1CCCN(C(=O)c2cc(F)c(F)cc2Cl)C1 (stereo not given),99,95.5% (inactive),99% (inactive),104% (inactive),89.2% (inactive),-4.92% (inactive),94.1,89.2,-4.93% (inactive),-3.77% (inactive)
CCCCC(=O)Nc1nn(CCC)c2nc3ccccc3cc12,94,92% (inactive),94% (inactive),92.5% (inactive),96.1% (inactive),-5.81% (inactive),102,96.1,-1.97% (inactive),6.23% (inactive)
O=C(Nc1ccccc1N1CCCCC1)c1ncoc1-c1ccc(F)cc1,115,109% (inactive),115% (inactive),78.1% (inactive),84.6% (inactive),-1.2% (inactive),85.8,84.6,-3.47% (inactive),-2.86% (inactive)
CCN(CC)c1ccc(CNc2ccc(Br)cn2)cc1,108,92.5% (inactive),108% (inactive),106% (inactive),90.7% (inactive),-14.7% (inactive),105,90.7,-0.66% (inactive),-3.11% (inactive)
O=C(NCC1COc2ccccc2O1)C1CCCN(S(=O)(=O)c2cnc[nH]2)C1 (stereo not given),88,101% (inactive),88% (inactive),91.9% (inactive),109% (inactive),18.9% (inactive),89.7,109,-2.13% (inactive),-2.95% (inactive)
